From ChEMBL document CHEMBL4513216, “Probing the Open Global Health Chemical Diversity Library for Multistage-Active Starting Points for Next-Generation Antimalarials” (ACS Infect Dis, 2020)

Assay: Toxicity liver stage against HepG2, at 10uM
Type: cell-based
Set-up: test concentration 10 uM, cell line HepG2-A16-CD81EGFP
Conditions: human, HepG2-A16-CD81EGFP cells; read-out: INHIBITION
Method in brief: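 Uninfected HepG2-A16-CD81EGFP cells, 3 × 10^3 per well, 1536-well, plated on prespotted compound at 10 μM final, parasite-free screening media added to match infected plates; puromycin 10 μM positive, DMSO 0.5% negative; run in parallel with 48 h PbLuc assay at 37 °C, 5% CO2; viability by CellTiter-Glo luminescence, normalized to controls.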

Row | Structure (SMILES) | cytotoxicity at 10 µM [%]
1 | Cc1nc(CO[C@@H]2CN(Cc3ccccn3)[C@@H]3COC[C@@H]32)cs1 | 5.45
2 | CCSc1cc(C(=O)NCCC(=O)Nc2ccccn2)ccn1 | -8.62
3 | Cc1ccc(NC(=O)Nc2c[nH]c(=O)[nH]c2=O)c(Cl)c1 | -4.28
4 | COc1ccccc1N1CC(NC(=O)c2cc(C(C)C)nn2C)CC1=O (centres undefined) | 52.4
5 | CN(CCC#N)C(=O)CN1CCCC1c1cccs1 (centres undefined) | -8.83
6 | CC(C)Cc1noc(COc2ccc(N(C)C(N)=O)cc2)n1 | 34.4
7 | Clc1ccccc1C1(c2ccnc(C3CC3)n2)CCNCC1 | 7.89
8 | COc1ccnc(N2C[C@H]3CC[C@@H](C2)N(CC2CCC2)C3=O)n1 | -0.054
9 | CC(c1cccc(-c2nccn2CCc2cn[nH]c2)c1)N(C)C (centres undefined) | -4.83
10 | c1ccc(CCCN2CC[C@H](c3nnc(-c4ccccc4)o3)C2)cc1 | 4.77
11 | CN(Cc1ccc(Cl)s1)C(=O)c1ccccc1OCC(N)=O | -9.2
12 | NC(=O)Cn1cc(NC(=O)N2CCCCCC2)cn1 | -11.8
13 | Cc1cc(C(=O)N2CCCC(Cn3cc(C4CC4)nn3)C2)nc(C)n1 (centres undefined) | -0.916
14 | Cc1nc(-c2ncc(C(=O)NCCNc3ncccc3C)c(O)n2)cs1 | -0.153
15 | CC(C)NC(=O)CS(=O)(=O)Cc1cc(Cl)c2c(c1)OCCO2 | -4.53
16 | CCN(CC)Cc1cc(C(=O)N2CC[C@@]3(O)CCCC[C@H]3C2)c(C)o1 | 2.93
17 | Cc1ccc(N2CC[C@H]3OCC[C@@]3(C(=O)N3CCCC3)C2)nn1 | 2.46
18 | CCN(CCSc1ccccc1)C(=O)c1cn(C2CCC(N)CC2)nn1 (centres undefined) | -2.93
19 | COc1cccc(OC)c1CN1CC(O)CN(S(C)(=O)=O)CC1=O (centres undefined) | -82.6
20 | OC1(CN2CCCC2)COCCN(c2noc(-c3ccccc3)n2)C1 (centres undefined) | 0.726
21 | O=C1COc2cc(C(=O)NS(=O)(=O)c3ccc(F)cc3)ccc2N1 | -8.47
22 | Cc1cccnc1CN1CC[C@H](Oc2cccc(F)c2)[C@@](C)(O)C1 | -5.77

Row | Structure (SMILES) | cytotoxicity at 10 µM [%]
23 | Cc1cnn(CC(C)NCc2c(C)nn(Cc3ccccc3)c2C)c1 (centres undefined) | -4.66
24 | Cc1cc(C(=O)Nc2ccc(-c3nnc(N(C)C)o3)cc2)oc1C | 0.11
25 | COc1cccc2c1OCC(CNC(=O)CSc1nc(N)n[nH]1)C2 (centres undefined) | 0.712
26 | CN(C)CCn1ccc(NC(=O)NC(C)(C)c2nccs2)n1 | 3.92
27 | COCCNC(=O)c1cc(F)ccc1NS(C)(=O)=O | -1.23
28 | N#Cc1cc(F)ccc1NCC1CCS(=O)(=O)CC1 | 2.02
29 | CNc1cncc(C2CCCN2S(=O)(=O)c2ccccc2)n1 (centres undefined) | -22
30 | O=S(=O)(c1ccc(Cl)s1)N1CCCn2ncnc21 | -3.06
31 | Cc1c(Br)cccc1NC(=O)N(C)CCO | -24.5
32 | Cc1nc(C)n(CC2CCCN2c2ncnc3ccsc23)n1 (centres undefined) | 7.61
33 | CNS(=O)(=O)c1ccc(CN2CCCN(CC(C)C)CC2)cc1 | 4.03
34 | CN(C)[C@H]1CCCCN(C(=O)c2cccc(-c3cccc(F)c3)c2)C1 | -6.3
35 | Cc1ccc(S(=O)(=O)NC(CO)CC(C)C)cc1N(C)C (centres undefined) | -0.996
36 | O=C1NCCCCC1NC(=O)C1(c2ccccc2)CCOCC1 (centres undefined) | -14.2
37 | CCOc1cccc(CN(Cc2cnn(C)c2)CC(C)C)c1O | -7
38 | Cc1ccc(C(=O)N2CCC3(CCN3c3ncccn3)C2)cn1 (centres undefined) | -135
39 | Cn1cc(N2C(=O)CC[C@@H]3[C@H]2CCN3Cc2nccs2)cn1 | 8.62
40 | NC(=O)[C@@H]1Cc2ccccc2CN1S(=O)(=O)N1CCCCC1 | 3.33
41 | CCC1C(=O)NCCN1c1cc(C)ncn1 (centres undefined) | 3.41
42 | Cn1c(Cn2ccnc2)nnc1C1CCN(C(=O)c2ccncc2)CC1 | -106
43 | Cc1nc(C2CCCN2C(=O)COc2ccccc2)ncc1C(N)=O (centres undefined) | -19.1
44 | Cc1c(Cn2c(=O)cnc3ccccc32)cnn1C | -0.473

Row | Structure (SMILES) | cytotoxicity at 10 µM [%]
45 | Cc1nc(N2CCOCC2)nc2c1CCN(c1nccs1)CC2 | 7.37
46 | CC(=O)NCCc1ccc(C(=O)N2CCCC2c2cnn(C)c2)cc1 (centres undefined) | -4.74
47 | CCC(C)(C)NC(=O)CN(C)C(c1cccc(F)c1)c1ccccn1 (centres undefined) | -3.15
48 | O=C(O)c1ccnc(-c2ccnc(COc3cccc(F)c3)n2)c1 | -2.31
49 | COc1ncccc1CNC(=O)c1cc(Cl)ccn1 | -7.51
50 | CC(C)Nc1nnc(SCc2nnc(C(C)(C)C)o2)s1 | -0.386
51 | CC(C)n1nc(CNc2ncccn2)c2c1CN(C)CC2 | -142
52 | c1csc(-c2nc(CNC3CCc4ncnn4C3)co2)c1 (centres undefined) | -5.69
53 | CC(C)c1n[nH]c(C2CN(Cc3nnc(C4CC4)o3)CCO2)n1 (centres undefined) | -10.1
54 | COc1ccc(CN2C[C@H]3CN(c4ccsc4)C(=O)[C@H]3C2)cc1 | 22.8
55 | Cc1cc(NC(=O)Nc2ccc3c(ccn3CCN(C)C)c2)n(C)n1 | 3.38
56 | CNC(=O)c1cccnc1N1CCC(OCc2ccccc2)CC1 | 2.49
57 | Cn1cccc1C(=O)N1CCC2(CC1)CN(c1ccccn1)CCO2 | -10.8
58 | Cc1cccc(NS(=O)(=O)c2cc3c(c(C(=O)O)c2)OCCO3)c1 | -3.44
59 | CC1CNC(=O)CCN1Cc1cc(O)c2cccc(F)c2n1 (centres undefined) | -4.5
60 | CS(=O)(=O)N1C[C@@H](C(=O)Nc2cnccn2)C[C@H]2OCC[C@H]21 | 17.3
61 | CCOc1ccccc1-c1cc2c(cc1C(N)=O)OCO2 | 5.05
62 | Cn1nc2c(cc1=O)CN(Cc1coc(-c3cccc(F)c3)n1)CC2 | -12.6
63 | CCOc1cccc(C(=O)N(CCC#N)Cc2ccccn2)c1 | 5.42
64 | CCN(CC)C(=O)c1ccc(Cl)c(NC(=O)c2cc[nH]n2)c1 | 7.86
65 | COCCn1cncc1CN1CCCC(C(=O)Cc2ccccc2)C1 (centres undefined) | -6.55
66 | CCOCCN1C[C@@H]2CCCO[C@@H]2[C@H](NC(=O)c2cnoc2C)C1 | -119

Row | Structure (SMILES) | cytotoxicity at 10 µM [%]
67 | COCCNc1nc2c(c(N3CCn4nc(C)cc4C3)n1)CCNCC2 | 7.8
68 | CC(C)N(C)Cc1ncn2c1CN(S(=O)(=O)c1cccs1)CCC2 | 3.62
69 | CCN(CC)S(=O)(=O)CCNc1nnc(C(C)C)s1 | 7.2
70 | CS(=O)(=O)c1cccc(S(=O)(=O)NC(=O)c2cscn2)c1 | 1.33
71 | Cc1ccnc(NC(=O)c2ccc(F)c(S(=O)(=O)NC3CC3)c2)c1 | 10.4
72 | c1ccc(-c2cccc(-c3ccn(CCN4CCCCC4)n3)c2)nc1 | -4.73
73 | CC(C)c1ncc(CN2CCC(c3n[nH]cc3C(=O)N(C)C)C2)cn1 (centres undefined) | 2.27
74 | Cc1cccnc1CNCC1(O)CCCN(Cc2ccc(F)cc2)C1=O (centres undefined) | -12.3
75 | CC(Cc1c(F)cccc1F)NC(=O)CN(CC(N)=O)C(C)C (centres undefined) | -10.5
76 | Cn1cc(-c2csc(N3CCN(C(=O)OC(C)(C)C)CC3)n2)cn1 | 23.2
77 | O=C1CSC(c2cccnc2)c2c(n(C3CCOCC3)[nH]c2=O)N1 (centres undefined) | -7.95
78 | O=C(NCc1ccco1)[C@H]1C[C@H]2OCC[C@H]2N(C(=O)c2ccncc2)C1 | -5.34
79 | NC(=O)C1CCN(Cc2ccc(S(=O)(=O)N3CCCC3)o2)CC1 | 1.04
80 | O=C(c1cnc(-c2cccs2)s1)N1CCCN2CCCC2C1 (centres undefined) | -13.9
81 | COc1c(C)cnc(CN2CCC(N(C)C(=O)C(C)OC)CC2)c1C (centres undefined) | -11.3
82 | CS(=O)(=O)c1ccc(NC(=O)CSC(F)(F)F)cn1 | 8.28
83 | Cc1cccc(N2CCN(S(=O)(=O)CCN)CC2)c1 | 0.0723
84 | CC(C)N1CCCC(C(=O)NCCCc2cnn(C)c2)C1 (centres undefined) | 17.1
85 | C=C(C)CN1CCCC(NS(C)(=O)=O)C1 (centres undefined) | 4.21
86 | CC(C)CN1C[C@@H]2OCC(=O)N(Cc3nccn3C)[C@@H]2C1 | 0.174
87 | CC(NC(=O)N1CCS(=O)(=O)CC1)c1ccc(F)cc1Cl (centres undefined) | -1.28
88 | Cc1nc(C2CCN(C(=O)c3ccc(Cl)s3)CC2)cc(=O)[nH]1 | -0.243

Row | Structure (SMILES) | cytotoxicity at 10 µM [%]
89 | Cc1ccnc(OC[C@]23COC[C@H]2CN(C(=O)c2ncccn2)C3)n1 | -3.18
90 | CCOc1cccc(CCNC(=O)Cc2cccc(O)c2)n1 | -5.26
91 | CC1(CO)COC(Cc2ccc(Cl)cc2)=N1 (centres undefined) | 12.6
92 | C=C(C)Cn1c(=O)nc(N)c2c(-c3ccc(OC)cc3)csc21 | -26
93 | COc1ccc(-n2nnc(C(N)=O)n2)cc1 | 8.13
94 | Cc1cccc(C(C(=O)NCc2nc(-c3cccnc3)no2)N(C)C)c1 (centres undefined) | 6.45
95 | CN(C(=O)CCc1ccncc1)C1CCCN(CCc2ccccc2)C1 (centres undefined) | -13.5
96 | CS(=O)(=O)NCC1CCCN(C(=O)COc2ccc(F)cc2)C1 (centres undefined) | -6.38
97 | CCCN1CCc2[nH]nc(C(=O)N3CCNC(=O)C3)c2C1 | 14.9
98 | CC1=N[C@@]2(CC[C@@H]3CN(CC(C)C)C[C@@H]32)C(=O)N1CC(C)C | -79.6
99 | Cc1cc(C)c(CNC(=O)C2CCN(c3cnccn3)CC2)c(=O)[nH]1 | -10.7
100 | O=C(CC1[C@H]2CN(C(=O)c3cccnc3)C[C@@H]12)Nc1cccnc1 (some centres undefined) | 7.37
101 | CCCOC1Sc2nnc(C)n2N=C1c1ccccc1 (centres undefined) | 1.57
102 | COc1ccc(-c2ccncc2)cc1CNC1CCCC1 | -47.7
103 | Cc1noc(CCCC(=O)Nc2cc(C(F)(F)F)c[nH]c2=O)n1 | -10.8
104 | CC(NCCN1CCN(C(=O)C2CCCC2)CC1)c1ccccn1 (centres undefined) | -2.17
105 | O=C(c1ccncc1)N1CCc2[nH]nc(Nc3ccccc3)c2C1 | 3.13
106 | Cc1cncc(C(=O)N2CCC3(CC2)C(=O)Nc2ccccc23)c1 | -137
107 | CNc1cncc(C2CCCN2Cc2cccc(C)n2)n1 (centres undefined) | -8.3
108 | Cc1nc(-c2ccccc2)sc1C(=O)NCCNc1ncccn1 | 0.273
109 | CSCC[C@H](NC(=O)N1CCC(Cc2ccccc2)CC1)C(=O)O | -1.55
